Assays:
[1] = molecular target: Muscarinic acetylcholine receptor; assay: Dissociation constant estimated by Schild analysis for antimuscarinic activity in guinea pig bladder; format: protein assay, Cavia porcellus
Outline: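 Longitudinal bladder strip (2 mm wide, urethra to apex) in PSS at 37 °C, with isometric recording. Tissue was equilibrated 30 min, and carbachol control curves were run as for ileum. Dose ratios (carbachol ED50 after/before antagonist) were taken at 3–4 antagonist concentrations, each tested 4–8 times. pA2 came from Schild plots with slope fixed at −1.0.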

[2] = molecular target: Muscarinic acetylcholine receptor; assay: Dissociation constant estimated by Schild analysis for antimuscarinic activity for guinea pig ileum; format: tissue-based, Cavia porcellus
Outline: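 Terminal ileum segments (2 cm, taken about 5 cm from the ileocecal junction) in PSS at 37 °C, with isotonic recording. After 30 min equilibration, carbachol dose–response curves were run at 30-min intervals; the second served as control. Antagonist was applied for 30 min, then the carbachol curve repeated. Dose ratios were taken at 3–4 concentrations, n=4–8 each. pA2 came from Schild analysis, slope constrained to −1.0.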

[3] = molecular target: Muscarinic acetylcholine receptor; assay: Dissociation constant estimated by Schild analysis for antimuscarinic activity in guinea pig heart; format: protein assay, Cavia porcellus
Outline: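 Guinea pig heart preparation with carbachol as agonist and water as solvent for drugs. Dose ratios (carbachol ED50 with/without antagonist) were measured at 3–4 antagonist concentrations, 4–8 replicates each. Parallel untreated tissues monitored sensitivity drift. pA2 was estimated by Schild analysis with slope constrained to −1.0; means ± SE.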

Structure (SMILES)	pA2 [1]	pA2 [2]	pA2 [3]
C[N+](C)(C)C[C@@H]1C[S@+]([O-])[C@](c2ccccc2)(C2CCCCC2)O1.[I-] (stereo in doubt; (-)-4)	5.52	5.55	5.48
C[N+](C)(C)C[C@@H]1C[S+]([O-])[C@@](c2ccccc2)(C2CCCCC2)O1.[I-] (single isomer, unassigned; (+)-7)	7.73	7.84	7.69
C[N+](C)(C)C[C@@H]1C[S+]([O-])[C@@](c2ccccc2)(C2CCCCC2)O1.[I-] (mixture of isomers; form 1)	5.83	5.93	5.93
C[N+](C)(C)C[C@@H]1C[S@+]([O-])[C@](c2ccccc2)(C2CCCCC2)O1.[I-] (stereo in doubt; (+\-)-4)	6.96	6.91	6.53
C[N+](C)(C)C[C@@H]1C[S@@+]([O-])[C@](c2ccccc2)(C2CCCCC2)O1.[I-] (stereo in doubt; (-)-3)	5.88	5.75	6.24
C[N+](C)(C)C[C@@H]1C[S@+]([O-])[C@](c2ccccc2)(C2CCCCC2)O1.[I-] (stereo in doubt; (+)-4)	7.19	7.19	6.8
C[N+](C)(C)C[C@@H]1C[S+]([O-])[C@@](c2ccccc2)(C2CCCCC2)O1.[I-] (single isomer, unassigned; (-)-7)	5.49	5.52	5.37

Results, then the molecule that gave them:

pA2 [1]	pA2 [2]	pA2 [3]	Structure (SMILES)
5.94	6.07	5.54	C[N+](C)(C)C[C@@H]1C[S@@+]([O-])[C@](c2ccccc2)(C2CCCCC2)O1.[I-] (stereo in doubt; (+)-3)
6.07	6.17	6.01	C[N+](C)(C)C[C@@H]1C[S+]([O-])[C@@](c2ccccc2)(C2CCCCC2)O1.[I-] (single isomer, unassigned; (-)-8)
5.56	5.96	5.44	C[N+](C)(C)C[C@@H]1C[S+]([O-])[C@@](c2ccccc2)(C2CCCCC2)O1.[I-] (single isomer, unassigned; (+)-8)
7.53	7.73	7.45	C[N+](C)(C)C[C@@H]1C[S+]([O-])[C@@](c2ccccc2)(C2CCCCC2)O1.[I-] (mixture of isomers; form 2)
5.89	6.05	5.96	C[N+](C)(C)C[C@@H]1C[S@@+]([O-])[C@](c2ccccc2)(C2CCCCC2)O1.[I-] (racemic)
